The subject of experiment [1] is phospho-CtIP and BRCA1 (BRCT)2. Nature of the experiment: pull down-western of phospho-CtIP-myc from cell lysates with BRCA1. Particulars: synthesized peptide, increasing concentrations. The experiment is classed as binding.
A further experiment has as its target BRCA1 (BRCT)2 (Homo sapiens, UniProt P38398). Nature of the experiment: isothermal titration calorimetry with TR-. The class given is binding. Particulars: ITC.
The target in experiment [2] is BRCA1 (BRCT)2 (thioredoxin-(BRCT)2 fusion) (Homo sapiens, UniProt P38398). Description: competition fluorescence polarization assay against FAM-β-A-pSPTF-NH2. The experiment is classed as binding. Summed up: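 Competition fluorescence polarization: 20 nM FAM-β-A-pSPTF tracer plus 2.7 μM thioredoxin-(BRCT)2 fusion, titrated with variable concentrations of test peptide. IC50 obtained by fitting a four-parameter logistic equation.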

In experiment [3] the target is BACH1-derived tetrapeptide (Homo sapiens) (UniProt Q9BX63). Particulars: cited from earlier work.
Chain of BACH1-derived tetrapeptide (Homo sapiens) (Q9BX63 whole entry, looked up, tested part not stated): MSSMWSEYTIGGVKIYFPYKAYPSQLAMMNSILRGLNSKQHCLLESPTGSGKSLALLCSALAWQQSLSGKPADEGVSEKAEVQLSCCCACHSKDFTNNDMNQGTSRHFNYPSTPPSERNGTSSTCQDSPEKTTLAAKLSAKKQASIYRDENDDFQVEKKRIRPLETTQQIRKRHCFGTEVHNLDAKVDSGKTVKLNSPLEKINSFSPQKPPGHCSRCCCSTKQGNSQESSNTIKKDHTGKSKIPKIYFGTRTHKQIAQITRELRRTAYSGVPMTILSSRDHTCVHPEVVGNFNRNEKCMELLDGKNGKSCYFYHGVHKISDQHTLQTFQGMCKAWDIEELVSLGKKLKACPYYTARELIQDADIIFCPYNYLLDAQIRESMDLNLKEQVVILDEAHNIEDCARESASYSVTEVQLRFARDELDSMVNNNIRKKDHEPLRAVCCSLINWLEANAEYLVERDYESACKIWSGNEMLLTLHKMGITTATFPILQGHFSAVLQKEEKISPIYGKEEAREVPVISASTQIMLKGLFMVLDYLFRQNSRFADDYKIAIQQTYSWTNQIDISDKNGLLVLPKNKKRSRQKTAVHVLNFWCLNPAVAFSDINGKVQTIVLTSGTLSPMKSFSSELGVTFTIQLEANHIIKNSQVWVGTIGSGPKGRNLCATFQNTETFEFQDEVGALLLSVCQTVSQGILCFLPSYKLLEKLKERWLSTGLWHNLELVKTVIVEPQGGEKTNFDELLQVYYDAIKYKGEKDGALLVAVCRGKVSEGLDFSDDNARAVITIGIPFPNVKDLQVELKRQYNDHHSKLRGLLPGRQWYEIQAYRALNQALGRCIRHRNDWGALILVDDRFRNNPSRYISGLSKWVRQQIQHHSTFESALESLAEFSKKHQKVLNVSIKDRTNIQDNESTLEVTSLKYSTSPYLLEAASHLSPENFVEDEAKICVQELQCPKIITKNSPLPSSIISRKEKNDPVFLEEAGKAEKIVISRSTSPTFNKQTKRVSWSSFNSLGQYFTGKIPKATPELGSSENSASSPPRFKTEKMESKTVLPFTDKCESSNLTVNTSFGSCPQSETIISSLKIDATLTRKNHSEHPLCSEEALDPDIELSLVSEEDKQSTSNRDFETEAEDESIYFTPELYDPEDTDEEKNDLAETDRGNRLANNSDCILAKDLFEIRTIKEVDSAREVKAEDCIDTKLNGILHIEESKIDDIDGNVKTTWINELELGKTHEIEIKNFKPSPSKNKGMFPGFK
For another experiment, the system named is GST-BRCA1 (BRCT)2 N1774A. Nature of the experiment: fluorescence polarization binding to GST-BRCA1. Set-up: species or system human. Particulars: FP; FITC-BACH1 peptide. Summed up: (§1)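 Direct fluorescence polarization of GST-BRCA1 (BRCT)2 point mutants and wild type, using either the labelled BACH1 phosphopeptide (FITC-[…]-NH2) or FAM-β-Ala-labelled test peptide as probe. KD for each mutant was determined by FP, then normalized to the wild-type GST-(BRCT)2 KD.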
(Polarisation of emitted light reports the rotation of a fluorescent probe.)

The test system of the next experiment is GST-BRCA1 (BRCT)2 E1698A. Description: fluorescence polarization binding to GST-BRCA1. Set-up: species or system human. Particulars: FP; FITC-BACH1 peptide. Summed up: as §1
In the next experiment the test system is GST-BRCA1 (BRCT)2 K1702M. Description: fluorescence polarization binding to GST-BRCA1. Set-up: species or system human. Particulars: FP; FITC-BACH1 peptide. Summed up: as §1
Another experiment has as its system GST-BRCA1 (BRCT)2 S1655A. Nature of the experiment: fluorescence polarization binding to GST-BRCA1. Set-up: species or system human. Particulars: FP; fluorescent peptides FAM-β-Ala-8.6 or FITC-BACH1 peptide. In a few lines:
as §1

Experiment [4] deals with thioredoxin-(BRCT)2 fusion (human) (UniProt P38398). Nature of the experiment: ITC. (ITC needs no label: the signal is the heat of the interaction.)
Experiment [5] has the same target. Description: fluorescence polarisation.
Experiment [6] concerns the target GST-BRCA1 (BRCT)2 K1702M (human) (UniProt P38398). Nature of the experiment: fluorescence polarisation.

Where a SMILES comes first, the peptide text is derived from it. Where no end group is shown, it is not given here. [ ]: non-standard residue; d: D form. Phe(4-F) = N[C@@H](Cc1ccc(F)cc1)C(=O)O; pS = N[C@@H](COP(=O)(O)O)C(=O)O; βAla = NCCC(=O)O

Consider “8.6 Nat: peptide 8.6 with the two 4FPhe substituted with Phe (MCTIDFDEYRFRKT)”, for which the “blocking of binding of phospho-CtIP and BRCA1 in cell lysates” value in [1] is recorded as “able to block the binding”. Moreover, the “binding after substitution of the two 4FPhe with Phe” value with BRCA1 (BRCT)2 was “did not significantly abrogate binding”.

For the molecule “8.6E8pS: mutant of peptide 8.6 containing the Glu to pSer mutation (MCTID[Phe(4-F)]D[pS]YR[Phe(4-F)]RKT)”, the “fold lower KD than peptide 8.6” value in the experiment with BRCA1 (BRCT)2 (25 °C, pH 7.4, TR-(BRCT)2 20 uM, peptide 214 μM) is 10 fold. `CC[C@H](C)[C@H](NC(=O)[C@H](Cc1ccc(F)cc1)NC(=O)[C@H](CC(=O)O)NC(=O)[C@H](CC(N)=O)NC(=O)[C@H](CS)NC(=O)[C@H](CCSC)NC(C)=O)C(=O)N[C@@H](Cc1ccc(F)cc1)C(=O)N[C@@H](CCCNC(=N)N)C(=O)N[C@@H](CCCNC(=N)N)C(=O)N[C@@H](CO)C(=O)N[C@H](C(=O)N[C@@H](Cc1ccc(F)cc1)C(=O)N[C@@H](CCCNC(=N)N)C(=O)N[C@@H](C)C(N)=O)[C@@H](C)O` [8.1] (Ac-MCND[Phe(4-F)]I[Phe(4-F)]RRST[Phe(4-F)]RA-NH2) came in with a half-inhibitory concentration (IC50) in [2] of 24 ± 2 µM. In the case of `CC[C@H](C)[C@H](NC(=O)[C@H](Cc1ccc(F)cc1)NC(=O)[C@H](CC(=O)O)NC(=O)[C@H](CO)NC(=O)[C@H](CS)NC(=O)[C@H](CCSC)NC(C)=O)C(=O)N[C@@H](Cc1ccc(F)cc1)C(=O)N[C@@H](CO)C(=O)N[C@@H](CCCNC(=N)N)C(=O)N[C@@H](CCCNC(=N)N)C(=O)N[C@H](C(=O)N[C@@H](Cc1ccc(O)cc1)C(=O)N[C@H](C(=O)N[C@@H](Cc1ccc(F)cc1)C(N)=O)[C@@H](C)O)[C@@H](C)O` [8.2] (Ac-MCSD[Phe(4-F)]I[Phe(4-F)]SRRTYT[Phe(4-F)]-NH2), in experiment [2], the IC50 was 49 ± 5 µM.

For `CSCC[C@H](NC(C)=O)C(=O)N[C@@H](CS)C(=O)N[C@@H](Cc1ccc(O)cc1)C(=O)N[C@@H](CC(=O)O)C(=O)N[C@@H](Cc1ccc(F)cc1)C(=O)N[C@@H](CC(=O)O)C(=O)N[C@H](C(=O)N[C@H](C(=O)N[C@@H](CC(N)=O)C(=O)N[C@@H](CC(=O)O)C(=O)N[C@@H](Cc1c[nH]cn1)C(=O)N[C@H](C(=O)N[C@@H](Cc1ccc(F)cc1)C(N)=O)[C@@H](C)O)[C@@H](C)O)[C@@H](C)O` [8.5] (HELM PEPTIDE1{[ac].M.C.Y.D.[O=C([C@H](Cc1ccc(F)cc1)N[*:1])[*:2]].D.T.T.N.D.H.T.[O=C([C@H](Cc1ccc(F)cc1)N[*:1])[*:2]].[am]}$$$$V2.0), the IC50 in [2] was 26 ± 2 µM. As to BRCA1 BRCT2 (from UniProt P38398), in [3], the dissociation constant Kd is 0.19 µM. In the case of FITC-SRSTpSTPFNK-NH2 [pSer peptide], the “change in affinity, N1774A versus wild type” value in the experiment on GST-BRCA1 (BRCT)2 N1774A is “no significant change in affinity”. Besides, the “change in affinity, E1698A versus wild type” value in the experiment with GST-BRCA1 (BRCT)2 E1698A is on record as “no significant change in affinity”. Besides, in the experiment with GST-BRCA1 (BRCT)2 K1702M, the “binding to K1702M mutant versus wild type” value is listed as “completely abolished recognition”. The “binding to S1655A mutant versus wild type” value in the experiment on GST-BRCA1 (BRCT)2 S1655A is recorded as “completely abolished recognition”. Turning to “Y9A: Tyr to Ala mutant of peptide 8.6 (MCTID[Phe(4-F)]DEAR[Phe(4-F)]RKT)”, in experiment [2] (competition FP, TR-BRCA1 (BRCT)2 2.5 μM, FAM-β-Ala-pSPTF-NH2 20 nM), the “competitive binding of alanine mutant relative to wild-type 8.6” value is “competed more effectively for binding than the wild-type 8.6”. In the case of MCTID[Phe(4-F)]D[pS]YR[Phe(4-F)]RKT [peptide 8.6E8pS], the fold lower KD than peptide 8.6 in [4] came to 10 fold.

B1: peptide 8.6 (peptide)
peptide: MCTIDFDEYRFRKT
HELM: PEPTIDE1{[ac].M.C.T.I.D.[O=C([C@H](Cc1ccc(F)cc1)N[*:1])[*:2]].D.E.Y.R.[O=C([C@H](Cc1ccc(F)cc1)N[*:1])[*:2]].R.K.T.[am]}$$$$V2.0
SMILES: CC[C@H](C)[C@H](NC(=O)[C@@H](NC(=O)[C@H](CS)NC(=O)[C@H](CCSC)NC(C)=O)[C@@H](C)O)C(=O)N[C@@H](CC(=O)O)C(=O)N[C@@H](Cc1ccc(F)cc1)C(=O)N[C@@H](CC(=O)O)C(=O)N[C@@H](CCC(=O)O)C(=O)N[C@@H](Cc1ccc(O)cc1)C(=O)N[C@@H](CCCNC(=N)N)C(=O)N[C@@H](Cc1ccc(F)cc1)C(=O)N[C@@H](CCCNC(=N)N)C(=O)N[C@@H](CCCCN)C(=O)N[C@H](C(N)=O)[C@@H](C)O
In experiment [4], B1 had a dissociation constant (Kd) of 3.7 µM and a dH (printed as a magnitude; the paper calls it negative) of 24.6 kcal/mol. In experiment [5], this molecule registered a 50% inhibitory concentration (IC50) of 10 µM.

As to {FAM-βAla}-MCTIDFDEYRFRKT-NH2 [FAM-β-Ala-…-NH2], in [6], the fold reduction in binding against wild-type GST-BRCA1 (BRCT)2 came to 6 fold.

A word on the IC50: it is the concentration needed to halve the response being measured. The low end stands for greater potency in that assay, the high end for weaker potency in that assay. Usually Kd stands for a measure of binding affinity in units of concentration.

These data come from article PMC4433557 (ACS chemical biology, 2015).
